Results taken from ChEMBL document CHEMBL5055634 (J Med Chem, 2021).
Activity calls are given as the source filed them. No cut-off for these calls is given here.

Columns and labels:
[1] = system: Pseudomonas aeruginosa PAO1; experiment: Binding affinity to Pseudomonas aeruginosa PA01 cell wall at 10 uM incubated for 1 hr in dark
Summary of the method: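 Indirect cell-binding assay. Pelleted overnight PAO1 cells were resuspended and diluted 10-fold in PBS, then given compound at 10 μM for 1 h at 37 °C in the dark. After centrifugation, the supernatant visible spectrum (380–700 nm) was compared with the spectrum of each compound alone; a drop in absorbance indicates binding.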

[2] = system: Pseudomonas aeruginosa; experiment: Antimicrobial activity against Pseudomonas aeruginosa PA01 assessed as inhibition of microbial growth measured after 24 hrs by broth dilution method; type: functional; conditions: PAO1
Summary of the method: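 Broth dilution MIC against P. aeruginosa PAO1. Overnight LB cultures (37 °C, 200 rpm) diluted 100-fold to 10^7 CFU/mL. Two-fold dilution series from 200 to 0.1 μg/mL, 24 h at 37 °C. MIC taken as the lowest concentration with no detectable turbidity. Run at least three times.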

[3] = Induction of NO production aqueous solution assessed as nitrite level at 80 uM measured after 1 hr of white light irradiation by griess reagent based assay; type: functional
Summary of the method: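 Griess assay. Aqueous compound at 160 μM was mixed 1:1 with Griess reagent, giving 80 μM, in a quartz cuvette. The mix was irradiated with a 300 W tungsten lamp at 40 cm for 15 min, 1 h or 2 h. Absorbance was read at 540 nm and nitrite quantified against a NaNO2 standard curve (5–50 μM).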

[4] = system: HCT-116; experiment: Antitumour activity against human HCT-116 cells assessed as cell growth inhibition at 0.1 to 75 uM incubated for 72 hrs by MTT assay; type: functional, cell-based; conditions: dose 0.1-75 µM
Summary of the method: (§1)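 MTT viability assay. Cells were plated at line-specific densities and left to attach 24 h, then exposed 72 h at 37 °C to 0.1–75 μM, eight replicates per concentration, with 0.2% DMSO controls. MTT was added for 3 h at 37 °C, formazan dissolved in DMSO and read at 570 nm. IC50 came from nonlinear regression; mean ± ES of 4/5 independent experiments.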

[5] = system: MDA-MB-231; experiment: Antitumour activity against human MDA-MB-231 cells assessed as cell growth inhibition at 0.1 to 75 uM incubated for 72 hrs by MTT assay; type: functional, cell-based; conditions: dose 0.1-75 µM; summary of the method: as §1
[6] = system: PC-3; experiment: Antitumor activity against human PC-3 cells assessed as cell growth inhibition at 0.1 to 75 uM incubated for 72 hrs by MTT assay; type: functional, cell-based; conditions: dose 0.1-75 µM; summary of the method: as §1
[7] = system: DU-145; experiment: Antitumor activity against human DU-145 cells assessed as cell growth inhibition at 0.1 to 75 uM incubated for 72 hrs by MTT assay; type: functional, cell-based; conditions: dose 0.1-75 µM; summary of the method: as §1
[8] = system: PC-3; experiment: Antitumor activity against human PC-3 cells assessed as cell growth inhibition incubated for 72 hrs by MTT assay; type: functional, cell-based; conditions: PC-3, 72 h; summary of the method: as §1
[9] = system: DU-145; experiment: […] against human DU-145 cells assessed as reduction in cell viability by measuring difference in IC50 pretreated for 24 hrs followed by white light irradiation for 1 hr further incubated for 48 hrs in drug free medium by MTT assay; type: functional, cell-based
Summary of the method: (§2)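 Prostate cells were treated for 24 h, irradiated 1 h with white or blue light (dark-kept comparison), then incubated 48 h in drug-free medium.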

[10] = system: DU-145; experiment: […] against human DU-145 cells assessed as reduction in cell viability by measuring difference in IC50 pretreated for 24 hrs followed by blue light irradiation for 1 hr further incubated for 48 hrs in drug free medium by MTT assay; type: functional, cell-based; summary of the method: as §2
[11] = system: PC-3; experiment: […] against human PC-3 cells assessed as reduction in cell viability by measuring difference in IC50 pretreated for 24 hrs followed by white light irradiation for 1 hr further incubated for 48 hrs in drug free medium by MTT assay; type: functional, cell-based; summary of the method: as §2
[12] = system: PC-3; experiment: […] against human PC-3 cells assessed as reduction in cell viability by measuring difference in IC50 pretreated for 24 hrs followed by blue light irradiation for 1 hr further incubated for 48 hrs in drug free medium by MTT assay; type: functional, cell-based; summary of the method: as §2
[13] = system: Pseudomonas aeruginosa; experiment: Photodynamic antimicrobial activity against Pseudomonas aeruginosa PA01 assessed as bacterial eradication at 10 uM incubated for 10 min in dark followed by irradiation with 20J/cm2 light by viability count technique; type: functional, organism-based; conditions: PAO1
Summary of the method: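 Photoinactivation assay. Overnight cultures were diluted in 10 mM phosphate buffer, pH 7.4, to ~10^6 CFU/mL. Compound was added at 10 μM and held 10 min in the dark, then irradiated at 410 ± 10 nm (20 J/cm2); dark controls were not irradiated. Survivors were counted on LB agar after overnight 37 °C incubation and reported as CFU/mL; at least three independent experiments.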

| Structure (SMILES) | Activity [1] | MIC [2] | Activity [3] | Activity [4] | Activity [5] | Activity [6] | Activity [7] | IC50 [8] | Activity [9] | Activity [10] | Activity [11] | Activity [12] | Activity [13] |
| --- | --- | --- | --- | --- | --- | --- | --- | --- | --- | --- | --- | --- | --- |
| CCn1cc(C(=O)O)c(=O)c2cc(F)c(N3CCN(c4ccc([N+](=O)[O-])c(C(F)(F)F)c4)CC3)cc21 | Active | 25 µg/mL | 3.1 µM |  |  |  |  |  |  |  |  |  |  |
| CCn1cc(C(=O)OC)c(=O)c2cc(F)c(N3CCN(c4ccc([N+](=O)[O-])c(C(F)(F)F)c4)CC3)cc21 | Active | 25 µg/mL |  |  |  |  |  |  |  |  |  |  |  |
| O=C(O)c1cn(C2CC2)c2cc(N3CCN(CCCNc4ccc([N+](=O)[O-])c(C(F)(F)F)c4)CC3)c(F)cc2c1=O | Active | 25 µg/mL | 6.2 µM | Active | Active | Active | Active | < 3 µM | inactive | inactive | inactive | inactive |  |
| COC(=O)c1cn(C2CC2)c2cc(N3CCN(c4ccc([N+](=O)[O-])c(C(F)(F)F)c4)CC3)c(F)cc2c1=O | Active | 25 µg/mL |  | Active | Active | Active | Active |  |  |  |  |  |  |
| COC(=O)c1cn(C2CC2)c2cc(N3CCN(CCNc4ccc([N+](=O)[O-])c(C(F)(F)F)c4)CC3)c(F)cc2c1=O | Active | 25 µg/mL |  | Active | Active | Active | Active |  |  |  |  |  |  |
| O=C(O)c1cn(C2CC2)c2cc(N3CCN(c4ccc([N+](=O)[O-])c(C(F)(F)F)c4)CC3)c(F)cc2c1=O | Active | 25 µg/mL | 0.6 µM | Active | Active | Active | Active |  |  |  |  |  |  |
| O=C(O)c1cn(C2CC2)c2cc(N3CCN(CCNc4ccc([N+](=O)[O-])c(C(F)(F)F)c4)CC3)c(F)cc2c1=O | Active | 25 µg/mL | 0.5 µM | Active | Active | Active | Active |  |  |  |  |  |  |
| COC(=O)c1cn(C2CC2)c2cc(N3CCN(CCCNc4ccc([N+](=O)[O-])c(C(F)(F)F)c4)CC3)c(F)cc2c1=O | Active | 25 µg/mL |  | Active | Active | Active | Active |  |  |  |  |  |  |
| CCn1cc(C(=O)OC)c(=O)c2cc(F)c(N3CCN(CCNc4ccc([N+](=O)[O-])c(C(F)(F)F)c4)CC3)cc21 | Active | 25 µg/mL |  |  |  |  |  |  |  |  |  |  |  |
| CCn1cc(C(=O)O)c(=O)c2cc(F)c(N3CCN(CCNc4ccc([N+](=O)[O-])c(C(F)(F)F)c4)CC3)cc21 | Active | 25 µg/mL | 0.2 µM |  |  |  |  |  | inactive | inactive | inactive | inactive | inactive |
| CCn1cc(C(=O)OC)c(=O)c2cc(F)c(N3CCN(CCCNc4ccc([N+](=O)[O-])c(C(F)(F)F)c4)CC3)cc21 | Active | 25 µg/mL |  |  |  |  |  |  |  |  |  |  |  |
| CCn1cc(C(=O)O)c(=O)c2cc(F)c(N3CCN(CCCNc4ccc([N+](=O)[O-])c(C(F)(F)F)c4)CC3)cc21 | Active | 25 µg/mL | 1.8 µM |  |  |  |  |  |  |  |  |  |  |
